In ChEMBL document CHEMBL3243954 (J Med Chem, 1979):

Key:
Brain [1] = test: Drug uptake albino mouse brain at 5 mg equivalent of oxazepam/kg, iv after 3 mins measured per gm of tissue by thin-layer chromatography; format: ADME, organism-based; conditions: in vivo, 0.05 h
Brain [2] = test: Drug uptake albino mouse brain at 5 mg equivalent of oxazepam/kg, iv after 5 mins measured per gm of tissue by thin-layer chromatography; format: ADME, organism-based; conditions: in vivo
Brain [3] = test: Drug uptake albino mouse brain at 5 mg equivalent of oxazepam/kg, iv after 10 mins measured per gm of tissue by thin-layer chromatography; format: ADME, organism-based; conditions: in vivo
Brain [4] = test: Drug uptake albino mouse brain at 5 mg equivalent of oxazepam/kg, iv after 20 mins measured per gm of tissue by thin-layer chromatography; format: ADME, organism-based; conditions: in vivo
Brain [5] = test: Drug uptake albino mouse brain at 5 mg equivalent of oxazepam/kg, iv after 40 mins measured per gm of tissue by thin-layer chromatography; format: ADME, organism-based; conditions: in vivo
Brain [6] = test: Drug uptake albino mouse brain at 5 mg equivalent of oxazepam/kg, iv after 60 mins measured per gm of tissue by thin-layer chromatography; format: ADME, organism-based; conditions: in vivo, 1 h
Brain [7] = test: Drug uptake albino mouse brain at 5 mg equivalent of oxazepam/kg, iv after 120 mins measured per gm of tissue by thin-layer chromatography; format: ADME, organism-based; conditions: in vivo, 2 h
Brain [8] = test: Drug uptake albino mouse brain at 5 mg equivalent of oxazepam/kg, iv after 240 mins measured per gm of tissue by thin-layer chromatography; format: ADME, organism-based; conditions: in vivo, 4 h
Liver [9] = test: Drug metabolism in albino mouse liver assessed as total metabolite concentration at 5 mg equivalent of oxazepam/kg, iv after 1 min by thin layer chromatography; format: ADME, organism-based; conditions: in vivo
Summary of the method: (§1)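 Liver was dried and its total radioactivity, the sum of metabolites, was measured on a carbon-tritium analyzer. Values are means of four mice (±SE).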

Liver [10] = test: Drug metabolism in albino mouse liver assessed as total metabolite concentration at 5 mg equivalent of oxazepam/kg, iv after 3 mins by thin layer chromatography; format: ADME, organism-based; conditions: in vivo, 0.05 h; summary of the method: as §1
Liver [11] = test: Drug metabolism in albino mouse liver assessed as total metabolite concentration at 5 mg equivalent of oxazepam/kg, iv after 5 mins by thin layer chromatography; format: ADME, organism-based; conditions: in vivo; summary of the method: as §1
Liver [12] = test: Drug metabolism in albino mouse liver assessed as total metabolite concentration at 5 mg equivalent of oxazepam/kg, iv after 10 mins by thin layer chromatography; format: ADME, organism-based; conditions: in vivo; summary of the method: as §1
[13] = Retardation factor, Rm of the compound by thin-layer chromatography; format: physicochemical
Brain [14] = test: Drug uptake albino mouse brain at 5 mg equivalent of oxazepam/kg, iv after 1 min measured per gm of tissue by thin-layer chromatography; format: ADME, organism-based; conditions: in vivo
esterase = test: (§2) Drug metabolism in mouse liver microsomes assessed as rate of esterase-mediated compound hydrolysis by pH stat based titrimetric analysis; format: ADME; conditions: liver microsomes
[15] = Drug metabolism in mouse liver microsomes assessed as rate of esterase-mediated compound hydrolysis measured per mg of protein by pH stat based titrimetric analysis; format: ADME
Mus musculus [16] = test: Antimetrazol activity in iv dosed mouse assessed as inhibition of metrazol-induced tonic-extensor seizures administered 30 mins prior to metrazol challenge; format: functional
Summary of the method: (§3)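 Mice dosed iv with the ester in aqueous solution containing under 10% chremofor. Metrazol 125 mg/kg sc was given 30 or 60 min after the ester. ED50 is the dose preventing tonic-extensor seizures in 50% of mice, derived by probit analysis.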

Mus musculus [17] = test: Antimetrazol activity in iv dosed mouse assessed as inhibition of metrazol-induced tonic-extensor seizures administered 60 mins prior to metrazol challenge; format: functional; summary of the method: as §3
Mus musculus [18] = test: Muscle relaxant activity in iv dosed mouse after 30 mins by rotarod test; format: ADME, organism-based; conditions: in vivo, 0.5 h
Mus musculus [19] = test: Muscle relaxant activity in iv dosed mouse after 60 mins by rotarod test; format: ADME, organism-based; conditions: in vivo, 1 h
Mus musculus [20] = species on record: Mus musculus; test: Ratio of ED50 for muscle relaxant activity in mouse to ED50 for antimetrazol activity in mouse measured after 30 mins
Mus musculus [21] = species on record: Mus musculus; test: Ratio of ED50 for muscle relaxant activity in mouse to ED50 for antimetrazol activity in mouse measured after 60 mins
Brain [22] = test: Drug uptake albino mouse brain at 10 mg equivalent of oxazepam/kg, iv after 12 mins measured per gm of tissue by thin-layer chromatography; format: ADME, organism-based; conditions: in vivo, 0.2 h
Brain [23] = test: Drug uptake albino mouse brain at 10 mg equivalent of oxazepam/kg, iv after 1 min measured per gm of tissue by thin-layer chromatography; format: ADME, organism-based; conditions: in vivo
Brain [24] = test: Drug uptake albino mouse brain at 10 mg equivalent of oxazepam/kg, iv after 3 mins measured per gm of tissue by thin-layer chromatography; format: ADME, organism-based; conditions: in vivo, 0.05 h
Brain [25] = test: Drug uptake albino mouse brain at 10 mg equivalent of oxazepam/kg, iv after 6 mins measured per gm of tissue by thin-layer chromatography; format: ADME, organism-based; conditions: in vivo, 0.1 h
Brain [26] = test: Drug uptake albino mouse brain at 10 mg equivalent of oxazepam/kg, iv after 20 mins measured per gm of tissue by thin-layer chromatography; format: ADME, organism-based; conditions: in vivo
Brain [27] = test: Drug uptake albino mouse brain at 10 mg equivalent of oxazepam/kg, iv after 40 mins measured per gm of tissue by thin-layer chromatography; format: ADME, organism-based; conditions: in vivo
[28] = as §2; format: ADME; conditions: microsomes
[29] = Mus musculus, iv, read-out: ED50

O=C(CCc1ccccc1)OC1N=C(c2ccccc2)c2cc(Cl)ccc2N[14C]1=O (stereo not drawn)
Drug uptake (Brain [1]): 0.8 nmol | Drug uptake (Brain [2]): 1.4 nmol | Drug uptake (Brain [3]): 2.2 nmol | Drug uptake (Brain [4]): 7.1 nmol | Drug uptake (Brain [5]): 12.1 nmol | Drug uptake (Brain [6]): 13.6 nmol | Drug uptake (Brain [7]): 12.2 nmol | Drug uptake (Brain [8]): 6.6 nmol | Drug metabolism (Liver [9]): 40.7 nmol/g | Drug metabolism (Liver [10]): 45.6 nmol/g | Drug metabolism (Liver [11]): 34.7 nmol/g | Drug metabolism (Liver [12]): 32.6 nmol/g | Rm [13]: 0.5 | Drug uptake (Brain [14]): 0.5 nmol

O=C(Cc1ccccc1)OC1N=C(c2ccccc2)c2cc(Cl)ccc2NC1=O (stereo not drawn)
Km (esterase): 22.7 µM | Vmax [15]: 12.2 nmol/min

CC(Cc1ccccc1)C(=O)OC1N=C(c2ccccc2)c2cc(Cl)ccc2N[14C]1=O (racemic)
Drug uptake (Brain [1]): 1.3 nmol | Drug uptake (Brain [3]): 4.7 nmol | Drug uptake (Brain [4]): 5.4 nmol | Drug uptake (Brain [5]): 10 nmol | Drug uptake (Brain [6]): 13 nmol | Drug uptake (Brain [7]): 14.2 nmol | Drug uptake (Brain [8]): 5.5 nmol | Rm [13]: 0.64

CCC(CC)C(=O)OC1N=C(c2ccccc2)c2cc(Cl)ccc2NC1=O (stereo not drawn)
ED50 (Mus musculus [16]; [29]): 0.28 mg/kg | ED50 (Mus musculus [17]; [29]): 0.33 mg/kg | ED50 (Mus musculus [18]): 2.8 mg/kg | ED50 (Mus musculus [19]): 3.42 mg/kg | Ratio ED50 (Mus musculus [20]): 10 | Vmax [15]: 1.4 nmol/min | Ratio ED50 (Mus musculus [21]): 10.4

CCC(=O)OC1N=C(c2ccccc2)c2cc(Cl)ccc2NC1=O (stereo not drawn)
ED50 (Mus musculus [16]; [29]): 0.13 mg/kg | ED50 (Mus musculus [17]; [29]): 0.32 mg/kg | ED50 (Mus musculus [18]): 4.45 mg/kg | ED50 (Mus musculus [19]): 4.4 mg/kg | Ratio ED50 (Mus musculus [20]): 34.2 | Vmax [15]: 139 nmol/min | Ratio ED50 (Mus musculus [21]): 13.8

COC(=O)CCC(=O)OC1N=C(c2ccccc2)c2cc(Cl)ccc2NC1=O (stereo not drawn)
Vmax [15]: 125 nmol/min

O=C(CCCc1ccccc1)OC1N=C(c2ccccc2)c2cc(Cl)ccc2NC1=O (stereo not drawn)
Km (esterase): 9.5 µM | Vmax [15]: 1.5 nmol/min

O=C(CCc1ccccc1)OC1N=C(c2ccccc2)c2cc(Cl)ccc2NC1=O (stereo not drawn)
Km (esterase): 9.7 µM | ED50 (Mus musculus [16]; [29]): 0.44 mg/kg | ED50 (Mus musculus [17]; [29]): 0.31 mg/kg | ED50 (Mus musculus [18]): 2.57 mg/kg | ED50 (Mus musculus [19]): 3.56 mg/kg | Ratio ED50 (Mus musculus [20]): 5.8 | Vmax [15]: 7.9 nmol/min | Ratio ED50 (Mus musculus [21]): 11.5

O=C(CCCc1ccccc1)OC1N=C(c2ccccc2)c2cc(Cl)ccc2N[14C]1=O (stereo not drawn)
Drug uptake (Brain [1]): 0.9 nmol | Drug uptake (Brain [2]): 0.8 nmol | Drug uptake (Brain [3]): 2.9 nmol | Drug uptake (Brain [4]): 6.5 nmol | Drug uptake (Brain [5]): 9.5 nmol | Drug uptake (Brain [6]): 9.6 nmol | Drug uptake (Brain [7]): 15.1 nmol | Drug uptake (Brain [8]): 12.2 nmol | Drug metabolism (Liver [9]): 80.7 nmol/g | Drug metabolism (Liver [10]): 85.9 nmol/g | Drug metabolism (Liver [11]): 82.3 nmol/g | Drug metabolism (Liver [12]): 40.4 nmol/g | Rm [13]: 0.65 | Drug uptake (Brain [14]): 0.4 nmol

CCC(=O)OC1N=C(c2ccccc2)c2cc(Cl)ccc2N[14C]1=O (stereo not drawn)
Drug uptake (Brain [22]): 30.8 nmol | Drug uptake (Brain [23]): 12.6 nmol | Drug uptake (Brain [24]): 17.5 nmol | Drug uptake (Brain [25]): 24.2 nmol | Drug uptake (Brain [26]): 41.7 nmol | Drug uptake (Brain [27]): 33 nmol | Rm [13]: -0.03

CC(Cc1ccccc1)C(=O)OC1N=C(c2ccccc2)c2cc(Cl)ccc2NC1=O (stereo in doubt; 11)
Km [28]: 25 µM | ED50 (Mus musculus [16]): 0.39 mg/kg | ED50 (Mus musculus [17]): 0.82 mg/kg | ED50 (Mus musculus [18]): 2.67 mg/kg | ED50 (Mus musculus [19]): 3.83 mg/kg | Ratio ED50 (Mus musculus [20]): 6.8 | Vmax [15]: 7.3 nmol/min | Ratio ED50 (Mus musculus [21]): 4.7
